ROMK primary – modulators of human ROMK potassium channel; B-score at 10 µM; 2% of 130,000 active; Tet-inducible ROMK, thallium flux fluorescence; actives lie on both sides;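 active means signal ratio slope over the read window, or its plate-corrected B-score, at least 3 SD from the plate mean, either direction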;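 further: B-score of the F/F0 ratio slope over 7 to 12 s after thallium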
ABCB1 block – inhibitors of human ABCB1 transporter, ABCG2 counter-screen. P08183. AID 1326. CCRF-Adr cells, JC-1 efflux, flow cytometry. 0.067% of 190,000 active. inhibition, % at 6.6 µM; in the data active means inhibition above about 40%;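 further: 0% = vehicle and 100% = reference inhibitor; higher value means more JC-1 retained so stronger ABCB1 efflux block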
Biofilm kill mix – mixture kills Candida albicans biofilm cells | C. albicans biofilm persisters + clotrimazole, fluorescence viability; primary screen in compound mixtures of four per well | inhibition, % at 7.6 µM | 0.02% of 120,000 active;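 active means inhibition above 30.3% in the primary screen of four-compound pools, then above 30% when the compound was retested; inconclusive means passed the primary limit but could not be retested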;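 further: compounds exposed to preformed 24 h biofilms for 48 h; 0% = untreated biofilm control and 100% = clotrimazole plus chlorhexidine kill blank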
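Assay system: C. albicans biofilms / Medium: RPMI/MOPS medium, pH 7.0 / Schedule: biofilm formation 24 h, compound exposure 48 h, 37 °C / Measured by: Alamar Blue fluorescence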
TRPN1 ag – zebrafish TRPN1 (NompC) channel agonism; HEK293 zebrafish TRPN1-YFP, Fluo-8 calcium fluorescence; 100% = response to 87 µM carbachol; activation, % at 3 µM; 0.18% of 220,000 active;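 active means activation above its plate's cutoff, the mean activation of test wells on that plate plus 3 SD, cut at about 19% in these data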;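 further: 0% = DMSO alone and 100% = 87 µM carbachol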
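Material: zebrafish TRPN1-YFP in HEK293 cells; Doses: single test compound dose, 3 µM nominal, 0.3% DMSO; Timing: dye loading 1 h at 37 °C, then 30 min room temperature; Technique: intracellular calcium fluorescence with Fluo-8; Benchmarks: high carbachol 87 µM, low DMSO alone.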
ABCG2 block – human ABCG2 inhibition, ABCB1 as counter-screen | Q9UNQ0 | IgMXP3 cells, JC-1 efflux, flow cytometry | inhibition, % at 6.6 µM | 0.1% of 190,000 active;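 active means inhibition above 80%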;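 further: 0% = DMSO and 100% = nicardipine control wells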
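material = IgMXP3 (ABCG2) plus far-red-tagged CCRF-Adr (ABCB1) cells | amount = 3 million cells/mL, equal mix of both lines | also added = JC-1 transporter substrate | dosing = one concentration, 6.6 µM final | schedule = 10 min at 25 °C | measured by = flow cytometric JC-1 green MFI at 530 nm | read-out basis = percent efflux inhibition, scaled nicardipine 100% to DMSO 0%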
TRPML3 agonist – human mucolipin-3 channel agonism | Q8TDD5 | HEK293 TRPML3-YFP, Fluo-8 calcium fluorescence; 100% = the carbachol control signal | activation, % at 3 µM | 0.29% of 220,000 active | AID 1448;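 active means activation above its plate's cutoff, the mean activation of the plate's test wells plus 3 SD, cut at about 12% in these data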;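 further: 0% = DMSO only wells and 100% = carbachol wells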
Target sequence (Q8TDD5 whole entry, looked up): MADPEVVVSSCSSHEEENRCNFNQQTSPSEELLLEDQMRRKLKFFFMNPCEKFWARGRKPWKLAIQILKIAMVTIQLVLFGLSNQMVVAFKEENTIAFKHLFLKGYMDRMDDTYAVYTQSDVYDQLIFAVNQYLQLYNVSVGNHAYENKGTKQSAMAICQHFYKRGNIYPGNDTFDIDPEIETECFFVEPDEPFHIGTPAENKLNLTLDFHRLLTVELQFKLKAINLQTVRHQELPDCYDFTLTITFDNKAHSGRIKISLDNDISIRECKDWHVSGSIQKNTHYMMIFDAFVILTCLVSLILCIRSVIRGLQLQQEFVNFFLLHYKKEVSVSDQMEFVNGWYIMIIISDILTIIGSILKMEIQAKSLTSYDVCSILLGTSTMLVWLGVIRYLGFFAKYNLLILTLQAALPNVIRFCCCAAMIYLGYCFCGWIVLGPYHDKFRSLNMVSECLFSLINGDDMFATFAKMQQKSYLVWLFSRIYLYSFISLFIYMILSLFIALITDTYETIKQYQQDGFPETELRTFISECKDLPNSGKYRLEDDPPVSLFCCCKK
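Test system – HEK293 line with stable expression of human TRPML3-YFP channel · Control set – carbachol 87 µM final as high control (100%), DMSO as low control (0%) · Signal – Fluo-8 calcium dye fluorescence, ex 470-495, em 515-575 nm · Incubation – 1-h 37 °C dye load, 5-s basal, 120-s post-compound reads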
ROMK hit retest – retested hit modulating human ROMK potassium channel; 54% of 3,000 active; normalized thallium flux (F/F0 slope) at 10 µM; AID 1917; ROMK thallium flux, fluorescence ratio; hits give low values; shares compounds with ROMK primary;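 active means Flux at 10 µM at least 3 SD below or above vehicle control mean in one or both replicates; inconclusive means no clear call, values can overlap the other calls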
Starred values were filed as active, the others as inactive; ? = inconclusive; . = no result given. This excerpt belongs to a sample that is enriched for hits.

SMILES | ROMK primary | ABCB1 block | Biofilm kill mix | TRPN1 ag | ABCG2 block | TRPML3 agonist | ROMK hit retest
CCCC(=O)N1CCN(c2nc(CC(C)C)c3c(c2C#N)CCC3)CC1 | -4.2* | 1 | . | -1 | 1 | -2 | 0.066*
COCCn1c(C)cc(C(=O)CSc2nc3ccccc3c(=O)n2Cc2ccco2)c1C | -0.16 | 19 | 14 | 0 | 32 | 0 | .
S=C(c1ccc(N2CCCC2)c(Br)c1)N1CCCCC1 | 0.15 | 1 | 2 | -2 | 22 | 0 | .
COC(=O)C(=Cc1ccccc1[N+](=O)[O-])C(=O)OC | -2.6* | . | 16 | -1 | . | 3 | 0.051*
CCOc1ccccc1NC(=O)COC(=O)c1cc[n+]([O-])cc1 | . | . | 9 | 2 | . | 1 | .
COC(=O)C(CC(C)C)N1CCC(=O)c2ccccc2S1(=O)=O (centres undefined) | . | . | 11 | . | . | . | .
COc1cccc(-c2nn(C)c3sc(C(=O)NCc4ccccn4)cc23)c1 | . | 3 | . | -2 | 17 | 0 | 0.074
CCOC(=O)COc1cccc2c(=O)n(CC(N)=O)ccc12 | 0.13 | . | 11 | 1 | . | 1 | .
CC1CCN(C(=O)CSCC(=O)Nc2nc(-c3cccs3)cs2)CC1 | . | 0 | . | 6 | -1 | 3 | 0.065*
Cc1cccn2c(=O)c(C=O)c(N3CCCCCC3)nc12 | 2.1* | 1 | . | 0 | 8 | 1 | 0.074
Cc1ccc(CN2CCC(c3nc4ccc(Cl)cc4[nH]3)CC2)cc1 | . | 2 | . | -1 | 21 | 0 | ?
COC(=O)C1CCN(C(=O)CSc2ccccc2)CC1 | -0.39 | 0 | 8 | 0 | 0 | 1 | 0.072
COc1ccc2cc(C(c3nnnn3Cc3ccc(F)cc3)N3CCCCCC3)c(=O)[nH]c2c1 (centres undefined) | . | 2 | . | 1 | 10 | 0 | 0.056*
CC1CCC2C(=O)N(c3ccc(Cc4ccncc4)cc3)C(=O)C2C1 (centres undefined) | -3.1* | 2 | 13 | 11 | 5 | 4 | ?
O=C(NC(=S)Nc1ccccc1O)c1ccc(-c2ccc(Cl)cc2)o1 | . | 0 | . | 1 | 1 | 1 | .
O=C(c1ccc(F)cc1)C(C(=O)N1CCCCC1)n1ccccc1=O (centres undefined) | 0.28 | 1 | 25 | 0 | 3 | 0 | .
COc1cccc(NC(=O)COC(=O)c2ccccc2C(=O)N2CCN(c3ccccc3)CC2)c1 | -0.046 | 3 | 10 | 0 | 33 | 1 | .
COc1cccc(-c2nn(-c3ccccc3)cc2CNC(C)Cn2cncn2)c1 (centres undefined) | -1.3 | 1 | 11 | 0 | 27 | 1 | .
CCN1CCN(CCNC(=O)c2ccc(/C=C3/Sc4ccccc4N(Cc4ccccc4C)C3=O)cc2)CC1 | -3.6* | 1 | 17 | 13 | -5 | 8 | 0.078
Cc1nnsc1-c1c(C(=O)N2CCOCC2)c(C)nn1-c1ccc(Cl)cc1 | . | . | 16 | 0 | . | 1 | .
COc1ccc(C2=NOC(C(=O)Nc3cccnc3Cl)C2)cc1 (centres undefined) | . | 0 | 6 | 3 | 0 | 1 | .
COc1cccc(-c2nn(C)c3sc(C(=O)NCc4ccc(C)cc4)cc23)c1 | 1.4 | 3 | . | -1 | 71 | -1 | .
CCC(C)NCCCOc1ccc(Cl)cc1C(C)(C)C (centres undefined) | 0.23 | 6 | 20 | 2 | 6 | 0 | .
COc1ccc2oc(=O)c(-c3nnc(N)s3)cc2c1 | -0.73 | 1 | 8 | 0 | 4 | 0 | .
c1ccc(Sc2cccc3ccccc23)c(CNC2=NCCN2)c1 | -3.1* | 2 | 14 | -1 | 26 | 1 | 0.058*
SMILES | ROMK primary | ABCB1 block | Biofilm kill mix | TRPN1 ag | ABCG2 block | TRPML3 agonist | ROMK hit retest
O=C(Cc1ccccc1)NCc1cccnc1 | 0.37 | 0 | 16 | -1 | 0 | 1 | .
O=C(COc1ccc2ccccc2c1)Nc1nccs1 | -0.94 | 0 | 26 | 1 | 1 | 0 | .
O=C(NCc1ccccc1)c1ccc(=O)[nH]n1 | 0.55 | 1 | . | 1 | 2 | 0 | 0.077
CCOC(=O)c1c(CSc2ccc(C)cc2)n(C)c2cc(Br)c(O)c(CN(C)C)c12 | . | 6 | 14 | -2 | 5 | -1 | 0.051*
Cc1cccc(NC(=S)NNC(=O)c2ccc(O)cc2O)c1C | 0.73 | 0 | 9 | 0 | 11 | 1 | .
Cc1ccc(-c2csc(NC(=O)Cc3ccc(F)cc3)n2)o1 | 4.9* | -1 | 1 | 2 | 4 | 2 | 0.073
OCCC1CN(Cc2nc(-c3ccc(F)cc3)cs2)CCN1CCc1ccccc1 (centres undefined) | -3.9* | 3 | 15 | 4 | 3 | 1 | 0.054*
Cc1ccc(NC(=S)NCC2CCN(C(C)c3ccccc3)C2)cc1C (centres undefined) | -4.2* | 0 | 24 | 1 | 2 | 1 | 0.059*
COc1cc(SC)ccc1C(=O)Nc1nccs1 | 0.88 | 0 | 23 | 0 | 7 | 1 | .
Cc1cc(NC(=O)CSc2nc3ccccc3c(=O)n2C2CCCC2)no1 | 2.9* | 2 | . | -1 | 8 | 0 | ?
CCOC(=O)N1CCN(C(=O)COc2ccc(Cl)c(C)c2)CC1 | -3.6* | 0 | 7 | 0 | -1 | 1 | 0.058*
Cc1ccc(N2C(=O)CS/C2=C(\C(Cl)=C(Cl)Cl)[N+](=O)[O-])cc1 | 0.97 | -1 | . | 1 | -1 | 2 | .
Cc1ccc[n+](CC(=O)c2ccc(NC(=O)c3ccccc3)cc2)c1 | 0.15 | 1 | -2 | -1 | 7 | -2 | .
N#Cc1cccc(C(c2nnnn2CCc2ccccc2)N2CCN(C3CCCCC3)CC2)c1 (centres undefined) | -3.1* | -1 | . | 1 | -1 | 1 | 0.058*
Cc1ccc(S(=O)(=O)N2CCC(=O)N(C(COCc3ccc(C(F)(F)F)cc3)Cc3ccccc3)CC2)cc1 (centres undefined) | -6.7* | 1 | -4 | 1 | -3 | 0 | 0.075
CCc1cc(/C(Cc2csc(C)n2)=N/O)c(O)cc1O | -3.3* | 0 | . | 2 | 1 | 2 | 0.067*
CC(=O)Nc1ccc(N/C(N)=N/c2nc(C)cc(C)n2)cc1 | -1.1 | 0 | 11 | 1 | 1 | 1 | .
Cc1ccc(OCCCC(=O)NC(C)c2ccccc2)cc1 (centres undefined) | 3.2* | 0 | . | -1 | -1 | 0 | 0.092
Cc1cc(C)n2nc(C(=O)OCC(=O)c3c[nH]c4ccccc34)nc2n1 | 1.4 | 0 | 13 | 2 | 1 | 1 | .
O=C(CC12CC3CC(CC(C3)C1)C2)NCO | 0.11 | 0 | . | 0 | 1 | 0 | .
O=C(O)c1ccccc1NC(=S)NC(=O)c1sc2ccccc2c1Cl | 3.1 | 0 | 5 | 0 | -2 | 0 | .
CCCCCCCCC[n+]1cccc2c3ccccc3ccc21 | -5.7* | 1 | . | 4 | 5 | 2 | 0.042*
